Legend:
CYP3A5 [1] = molecular target: T1, CYP3A5 (Homo sapiens, UniProt P20815); assay: Inhibition of human recombinant CYP3A5 expressed in supersomes assessed as decrease in formation of D-luciferin using luciferin-IPA as substrate incubated for 10 mins in presence of NADPH by P450-Glo luminescence assay; conditions: probe luciferin-IPA
Cytochrome P450 2C9 = Cytochrome P450 2C9 (Homo sapiens, UniProt P11712); assay: Inhibition of CYP2C9 in human liver microsomes assessed as formation of alpha-hydroxytolbutamide at 1.85 uM using tolbutamide as substrate incubated for 15 mins in presence of NADPH by LC-MS/MS analysis; assay type: ADME; conditions: 0.25 h
In short: (§1)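 Pooled human liver microsomes with 2 mM NADPH in 100 mM KPO4 pH 7.4, 5 mM MgCl2, 37 °C, technical triplicate, final DMSO 0.2%. Probe (substrate, level, protein, time): 1A2 tacrine 5 μM, 0.2 mg/mL, 10 min; 2B6 bupropion 100 μM, 0.25 mg/mL, 10 min; 2C8 amodiaquine 5 μM, 0.25 mg/mL, 10 min; 2C9 tolbutamide 100 μM, 0.5 mg/mL, 15 min; 2C19 mephenytoin 100 μM, 0.25 mg/mL, 60 min; 2D6 dextromethorphan 5 μM, 0.5 mg/mL, 10 min; 3A4 midazolam 2.5 μM or testosterone 50 μM, 0.25 mg/mL, 10 min. Methanol quench, metabolites measured by LC-MS/MS.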

Cytochrome P450 3A5 = Cytochrome P450 3A5 (Homo sapiens, UniProt P20815); assay: Binding affinity to His-tagged CYP3A5 (unknown origin) expressed in Escherichia coli DH5alpha assessed as five-coordinate HS ferric heme iron state formation with displacement of distal water ligand by EPR spectroscopy
In short: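 Continuous-wave X-band EPR of purified recombinant enzyme, alone and in complex with ligand. Spectra were compared against the ligand-free form.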

Cytochrome P450 3A4 [2] = molecular target: T2, Cytochrome P450 3A4 (Homo sapiens, UniProt P08684); assay: Inhibition of CYP3A4 in CRISPR/Cas9-mediated CYP3A5 knock-out and doxycycline-induced CYP3A4 overexpressing human AsPC1 cells assessed as decrease in 1-hydroxymidazolam formation using midazolam as substrate pretreated with doxycycline for 24 hrs followed by incubation with compound for 24 hrs by LC-MS/MS analysis; assay type: ADME, cell-based
In short: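 AsPC-1 CYP3A5−/− cells with Dox-inducible CYP3A4, 10,000 cells/well, induced with 100 ng/mL doxycycline. Quenched with acetonitrile containing warfarin internal standard. 1-Hydroxymidazolam measured by LC-MS/MS and normalized to DMSO control (100%).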

Cytochrome P450 2B6 = molecular target: T3, Cytochrome P450 2B6 (Homo sapiens, UniProt P20813); assay: Inhibition of CYP2B6 in human liver microsomes assessed as formation of hydroxybupropion at 1.85 uM using bupropion as substrate incubated for 10 mins in presence of NADPH by LC-MS/MS analysis; assay type: ADME; in short: as §1
T3 sequence (P20813 whole entry): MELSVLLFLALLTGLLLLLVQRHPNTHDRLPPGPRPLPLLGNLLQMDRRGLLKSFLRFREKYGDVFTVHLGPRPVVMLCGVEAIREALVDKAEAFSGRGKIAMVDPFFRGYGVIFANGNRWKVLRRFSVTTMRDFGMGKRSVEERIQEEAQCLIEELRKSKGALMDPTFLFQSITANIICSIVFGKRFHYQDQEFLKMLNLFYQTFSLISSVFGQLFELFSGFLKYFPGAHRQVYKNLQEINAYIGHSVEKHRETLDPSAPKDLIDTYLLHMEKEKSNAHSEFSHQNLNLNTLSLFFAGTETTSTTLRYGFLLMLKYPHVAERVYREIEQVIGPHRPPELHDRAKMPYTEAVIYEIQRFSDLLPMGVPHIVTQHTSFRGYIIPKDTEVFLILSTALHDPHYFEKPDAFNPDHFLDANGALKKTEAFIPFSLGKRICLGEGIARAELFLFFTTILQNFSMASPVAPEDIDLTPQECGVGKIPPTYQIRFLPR

Cytochrome P450 2C8 = molecular target: T4, Cytochrome P450 2C8 (Homo sapiens, UniProt P10632); assay: Inhibition of CYP2C8 in human liver microsomes assessed as formation of desethylamodiaquine at 1.85 uM using amodiaquine as substrate incubated for 10 mins in presence of NADPH by LC-MS/MS analysis; assay type: ADME; in short: as §1
T4 sequence (P10632 whole entry): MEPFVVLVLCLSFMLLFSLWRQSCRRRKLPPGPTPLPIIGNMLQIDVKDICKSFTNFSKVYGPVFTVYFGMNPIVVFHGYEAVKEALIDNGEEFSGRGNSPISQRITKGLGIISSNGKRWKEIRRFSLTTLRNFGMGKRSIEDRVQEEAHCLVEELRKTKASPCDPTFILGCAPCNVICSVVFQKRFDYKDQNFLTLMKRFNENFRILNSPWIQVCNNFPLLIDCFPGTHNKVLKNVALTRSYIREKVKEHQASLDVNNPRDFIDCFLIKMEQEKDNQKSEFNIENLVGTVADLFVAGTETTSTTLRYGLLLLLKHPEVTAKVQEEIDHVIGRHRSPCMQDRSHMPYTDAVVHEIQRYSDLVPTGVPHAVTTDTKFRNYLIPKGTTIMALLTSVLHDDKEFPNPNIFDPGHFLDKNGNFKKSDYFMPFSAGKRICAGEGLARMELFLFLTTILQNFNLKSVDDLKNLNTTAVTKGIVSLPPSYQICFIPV

ASPC1 [3] = assay: Cytotoxicity against CRISPR/Cas9-mediated CYP3A5 knock-out and lentiviral pLVX-TRE3G-ZsGreen1-CYP3A4 transduced human AsPC1 cells overexpressing CYP3A4 assessed as cell growth; assay type: ADME, cell-based
In short: (§2)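 Cells seeded at 10,000/well. Dox-inducible lines were induced with 100 ng/mL doxycycline, then treated 24 h later with compound at 16 two-fold dilutions (0.0003–10 μM) plus 5 μM midazolam, in 0.66% DMSO final, for 24 h. Phase-contrast confluence imaging followed. Values were normalized to six 0.66% DMSO replicates and fitted with a three-parameter log(inhibitor) vs response curve.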

ASPC1 [4] = assay: Cytotoxicity against doxycycline-induced CYP3A5 overexpressing wild type human AsPC1 cells assessed as cell growth; assay type: ADME, cell-based; in short: as §2
ASPC1 [5] = assay: Cytotoxicity against CRISPR/Cas9-mediated CYP3A5 knock-out and doxycycline-induced CYP3A5 overexpressing human AsPC1 cells assessed as cell growth; assay type: ADME, cell-based; in short: as §2
CYP3A5 [6] = molecular target: T1, CYP3A5; assay: Inhibition of human recombinant CYP3A5 expressed in supersomes assessed as decrease in formation of D-luciferin at 1.89 uM using luciferin-IPA as substrate incubated for 10 mins in presence of NADPH by P450-Glo luminescence assay relative to control; conditions: probe luciferin-IPA
Cytochrome P450 3A4 [7] = molecular target: T2, Cytochrome P450 3A4; assay: Binding affinity to His-tagged CYP3A4 (unknown origin) expressed in Escherichia coli DH5alpha assessed as formation of Soret band at 386 nm with low decrease in low-spin soret maxima at 416 nm by UV-vis spectrophotometric titration analysis; assay type: ADME; parameters: dose or concentration left out as unconfirmed
In short: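 Recombinant His-tagged enzyme expressed in E. coli with groESL chaperones, purified by Ni-NTA, CM-sepharose and S-200 gel filtration (Rz ≥1.3). Ligand added stepwise until heme absorbance stopped changing. Difference spectra taken against the ligand-free spectrum. Peak-minus-trough ΔAbs (388–418 nm) plotted against ligand concentration and fitted with equation 2 for Kd.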

Cytochrome P450 3A4 [8] = molecular target: T2, Cytochrome P450 3A4; assay: Inhibition of CYP3A4 in human liver microsomes assessed as formation of 1-hydroxymidazolam at 1.85 uM using midazolam as substrate incubated for 10 mins in presence of NADPH by LC-MS/MS analysis
Cytochrome P450 3A4 [9] = molecular target: T2, Cytochrome P450 3A4; assay: Binding affinity to His-tagged CYP3A4 (unknown origin) expressed in Escherichia coli DH5alpha assessed as retention of axial water ligand with ligand free LS with no new HS formation by EPR spectroscopy; assay type: ADME; conditions: buffer
In short: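 Continuous-wave X-band EPR of the purified recombinant ligand-free enzyme and of its ligand complex. Ferric heme spin state (LS vs HS) assigned from g-values.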

T2 sequence (P08684 whole entry): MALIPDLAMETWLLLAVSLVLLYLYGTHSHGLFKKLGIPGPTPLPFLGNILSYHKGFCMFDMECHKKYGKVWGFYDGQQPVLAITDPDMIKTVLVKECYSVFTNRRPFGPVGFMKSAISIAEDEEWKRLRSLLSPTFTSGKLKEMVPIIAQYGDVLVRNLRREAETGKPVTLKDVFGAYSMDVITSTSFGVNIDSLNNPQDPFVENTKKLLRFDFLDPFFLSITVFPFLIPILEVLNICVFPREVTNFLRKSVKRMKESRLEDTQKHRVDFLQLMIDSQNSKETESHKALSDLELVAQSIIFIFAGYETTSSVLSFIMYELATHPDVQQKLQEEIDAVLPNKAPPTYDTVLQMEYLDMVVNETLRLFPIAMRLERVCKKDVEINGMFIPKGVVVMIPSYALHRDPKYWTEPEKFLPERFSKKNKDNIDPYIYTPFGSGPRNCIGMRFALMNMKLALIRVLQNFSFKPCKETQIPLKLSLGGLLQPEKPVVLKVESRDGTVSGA
T1 sequence (P20815 whole entry): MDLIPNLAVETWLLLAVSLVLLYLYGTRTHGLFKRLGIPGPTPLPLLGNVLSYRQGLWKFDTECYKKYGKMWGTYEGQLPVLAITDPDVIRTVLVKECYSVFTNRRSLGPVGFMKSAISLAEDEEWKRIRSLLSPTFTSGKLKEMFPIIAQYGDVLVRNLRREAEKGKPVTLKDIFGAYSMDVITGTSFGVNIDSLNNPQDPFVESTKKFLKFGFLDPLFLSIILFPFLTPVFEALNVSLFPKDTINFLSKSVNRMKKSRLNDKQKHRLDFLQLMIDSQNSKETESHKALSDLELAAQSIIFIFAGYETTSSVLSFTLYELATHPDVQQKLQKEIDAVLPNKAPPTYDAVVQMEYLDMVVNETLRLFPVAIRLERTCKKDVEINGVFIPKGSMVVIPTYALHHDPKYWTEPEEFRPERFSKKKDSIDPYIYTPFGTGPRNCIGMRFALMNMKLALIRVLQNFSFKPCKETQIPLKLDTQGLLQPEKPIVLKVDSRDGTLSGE
Cytochrome P450 3A5, sequence (P20815 whole entry): as above
Cytochrome P450 2C9, sequence (P11712 whole entry): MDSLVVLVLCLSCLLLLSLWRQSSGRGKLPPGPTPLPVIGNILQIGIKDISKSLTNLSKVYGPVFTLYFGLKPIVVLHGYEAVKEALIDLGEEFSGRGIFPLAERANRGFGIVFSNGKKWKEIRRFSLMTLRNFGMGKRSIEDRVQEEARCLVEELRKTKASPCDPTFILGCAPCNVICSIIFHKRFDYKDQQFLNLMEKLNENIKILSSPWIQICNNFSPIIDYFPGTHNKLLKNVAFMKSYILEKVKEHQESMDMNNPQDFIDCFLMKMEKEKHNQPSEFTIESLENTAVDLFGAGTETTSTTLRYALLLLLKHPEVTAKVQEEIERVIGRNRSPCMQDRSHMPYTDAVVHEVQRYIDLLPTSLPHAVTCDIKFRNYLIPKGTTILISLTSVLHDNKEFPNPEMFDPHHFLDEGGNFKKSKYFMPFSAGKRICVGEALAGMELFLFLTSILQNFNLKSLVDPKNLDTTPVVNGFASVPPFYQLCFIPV

With `CCC(=O)O[C@]1(C(=O)CCl)[C@@H](C)C[C@H]2[C@@H]3CCC4=CC(=O)C=C[C@]4(C)[C@@]3(F)[C@@H](O)C[C@@]21C` [CLOBETASOL PROPIONATE] the IC90 at 10 min (CYP3A5 [1]) was 1800 nM, the “inhibition (INH)” value (Cytochrome P450 2C9) was “Not Active” and the Activity (Cytochrome P450 3A5) was “Active”. The IC50 (Cytochrome P450 3A4 [2]) was “Not Active”, the “inhibition (INH)” value (Cytochrome P450 2B6) was “Not Active” and the “inhibition (INH)” value (Cytochrome P450 2C8) was “Not Active”. The Activity (ASPC1 [3]) was “Non-Toxic”, the Activity (ASPC1 [4]) was “Non-Toxic” and the Activity (ASPC1 [5]) was “Non-Toxic”. The inhibition at 10 min, 1.89 µM (CYP3A5 [6]) was 90%, the Activity (Cytochrome P450 3A4 [7]) was “Active” and the “inhibition (INH)” value (Cytochrome P450 3A4 [8]) was “Not Active”. The Activity (Cytochrome P450 3A4 [9]) was “Not Active”.

From ChEMBL document CHEMBL4321880 (J Med Chem, 2020)
